Source: ChEMBL document CHEMBL1124957, “6-Benzoxazinylpyridazin-3-ones: potent, long-acting positive inotrope and peripheral vasodilator agents” (J Med Chem, 1990)
Values belong to the compound of their own block, whether it stands above or below them.

Tests used:
Canis familiaris [1] = experiment: Heart rate in dog following 1.875 mg/kg i.v. administration.; type: functional, Canis lupus familiaris; details: route intravenous
Outline: (§1)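 Anesthetized adult mongrel dogs (sodium pentobarbital 45 mg/kg ip), artificially respired; MAP from cannulated femoral artery, infusion into femoral vein. Dopamine standard (10–15 μg/kg/min, 3 min) checked inotropic responsiveness. Compounds dissolved in DMF, diluted to 10% final in saline; stepwise 3–4 increasing doses, each infused over 5 min after prior peak. CF, MAP, HR expressed as % change from predrug control vs cumulative dose.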

[2] = biological target: phosphodiesterase fraction III (Canis familiaris); experiment: Inhibition of cardiac phosphodiesterase-3 isolated from canine heart.
Canis familiaris [3] = experiment: Myocardial contractile force (CF) in dog after intravenous dose of 1.875 mg/kg; type: functional, Canis lupus familiaris, Myocardium; outline: as §1
Canis familiaris [4] = experiment: Mean arterial blood pressure in dog following 1.875 mg/kg i.v. administration.; type: functional, Canis lupus familiaris; details: route intravenous; outline: as §1
Canis familiaris [5] = experiment: Effective dose required to increase the myocardial contractile force (CF) 50% above base line when administered intravenously.; type: functional; details: Canis lupus familiaris, Myocardium, iv
Outline: (§2)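 Dopamine standard (10–15 μg/kg/min, 3 min) checked inotropic responsiveness. Compounds dissolved in DMF, diluted to 10% final in saline; stepwise 3–4 increasing doses, each infused over 5 min after prior peak. CF, MAP, HR expressed as % change from predrug control vs cumulative dose.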

Canis familiaris [6] = experiment: Myocardial contractile force (CF) in dog after intravenous dose of 0.470 mg/kg; type: functional, Canis lupus familiaris, Myocardium; details: dose 0.47 mg/kg; outline: as §1
Canis familiaris [7] = experiment: Heart rate (HR) in dog after intravenous dose of 0.470 mg/kg; type: functional, Canis lupus familiaris; details: dose 0.47 mg/kg; outline: as §1
Canis familiaris [8] = experiment: Mean arterial blood pressure (MAP) in dog after intravenous dose of 0.470 mg/kg; type: functional, Canis lupus familiaris; design: unit: % change from predrug control; details: dose 0.47 mg/kg; outline: as §1
Canis familiaris [9] = experiment: Heart rate (HR) in dog after intravenous dose of 0.100 mg/kg; type: functional, Canis lupus familiaris; details: dose 0.1 mg/kg; outline: as §1
Canis familiaris [10] = experiment: Myocardial contractile force (CF) in dog after intravenous dose of 0.100 mg/kg; type: functional, Canis lupus familiaris, Myocardium; details: dose 0.1 mg/kg; outline: as §1
Canis familiaris [11] = experiment: Mean arterial blood pressure (MAP) in dog after intravenous dose of 0.100 mg/kg; type: functional, Canis lupus familiaris; details: dose 0.1 mg/kg; outline: as §1
Canis familiaris [12] = experiment: Myocardial contractile force (CF) in dog after intravenous dose of 0.075 mg/kg; type: functional, Canis lupus familiaris, Myocardium; outline: as §2
Canis familiaris [13] = experiment: Mean arterial blood pressure (MAP) in dog after intravenous dose of 0.075 mg/kg; type: functional, Canis lupus familiaris; outline: as §2
Canis familiaris [14] = experiment: Heart rate (HR) in dog after intravenous dose of 0.075 mg/kg; type: functional, Canis lupus familiaris; outline: as §2
Canis familiaris [15] = experiment: Heart rate (HR) in dog after intravenous dose of 0.010 mg/kg; type: functional, Canis lupus familiaris; details: dose 0.075 mg/kg, in the assay text read “0.075 mg/kg” for “0.010 mg/kg”; outline: as §1
Canis familiaris [16] = experiment: Myocardial contractile force (CF) in dog after intravenous dose of 0.188 mg/kg; type: functional, Canis lupus familiaris, Myocardium; outline: as §1
Canis familiaris [17] = experiment: Mean arterial blood pressure (MAP) in dog after intravenous dose of 0.188 mg/kg; type: functional, Canis lupus familiaris; outline: as §1
Canis familiaris [18] = experiment: Heart rate (HR) in dog after intravenous dose of 0.188 mg/kg; type: functional, Canis lupus familiaris; outline: as §1

Compound: C=CCN1N=C(c2ccc3c(c2)N(S(C)(=O)=O)CCO3)CCC1=O
Activity (Canis familiaris [1]): 10
Activity (Canis familiaris [3]): 37
Activity (Canis familiaris [4]): 4
ED50 (Canis familiaris [5]): > 1.88 mg/kg

Compound: CS(=O)(=O)N1CCOc2ccc(C3=NN(c4ccccc4)C(=O)CC3)cc21
Activity (Canis familiaris [1]): 6
IC50 [2]: 200 µM
Activity (Canis familiaris [3]): 30
Activity (Canis familiaris [4]): 9
ED50 (Canis familiaris [5]): > 1.88 mg/kg

Compound: CCCCCN1N=C(c2ccc3c(c2)N(S(C)(=O)=O)CCO3)CCC1=O
Activity (Canis familiaris [1]): -2
IC50 [2]: 50 µM
Activity (Canis familiaris [3]): 22
Activity (Canis familiaris [4]): -6
ED50 (Canis familiaris [5]): > 1.88 mg/kg

Compound: Cc1[nH]c(=O)c(C#N)cc1-c1ccncc1 [MILRINONE]
Activity (Canis familiaris [9]): 15
Activity (Canis familiaris [10]): 105
Activity (Canis familiaris [11]): -13
ED50 (Canis familiaris [5]): 0.022 mg/kg

Compound: Cc1cc2c(c(C3=NNC(=O)CC3)c1)OCC(=O)N2
Activity (Canis familiaris [1]): 2
IC50 [2]: 31 µM
Activity (Canis familiaris [3]): 32
Activity (Canis familiaris [4]): -12
ED50 (Canis familiaris [5]): > 1.88 mg/kg

Compound: O=C1CCC(c2ccc(-n3ccnc3)cc2)=NN1 [IMAZODAN]
Activity (Canis familiaris [16]): 77
Activity (Canis familiaris [17]): -4
Activity (Canis familiaris [18]): 8
ED50 (Canis familiaris [5]): 0.0822 mg/kg

Now from value to compound, other results behind:

IC50 [2]: 5 µM
Compound: CC1CC(=O)NN=C1c1ccc2c(c1)N(C(C)C)C(=O)C(C)O2 (stereo not given)
Activity (Canis familiaris [1]): 8
Activity (Canis familiaris [3]): 83
Activity (Canis familiaris [4]): -16
ED50 (Canis familiaris [5]): 0.47 mg/kg

IC50 [2]: 50 µM
Compound: O=C1CCC(c2ccc3c(c2)NCCO3)=NN1
Activity (Canis familiaris [1]): 15
Activity (Canis familiaris [3]): 105
Activity (Canis familiaris [4]): -17
ED50 (Canis familiaris [5]): 0.62 mg/kg

IC50 [2]: 6 µM
Compound: CC1CC(=O)NN=C1c1ccc2c(c1)NCCO2 (stereo not given)
Activity (Canis familiaris [6]): 149
Activity (Canis familiaris [7]): 44
Activity (Canis familiaris [8]): -11
ED50 (Canis familiaris [5]): 0.056 mg/kg

IC50 [2]: 6 µM
Compound: CC1CC(=O)NN=C1c1ccc2c(c1)OC(C)(C)C(=O)N2C (stereo not given)
Activity (Canis familiaris [12]): 85
Activity (Canis familiaris [13]): -14
Activity (Canis familiaris [14]): 19
ED50 (Canis familiaris [5]): 0.0217 mg/kg

IC50 [2]: 4 µM
Compound: CC1CC(=O)NN=C1c1ccc2c(c1)OC(C)C(=O)N2 (stereo not given)
Activity (Canis familiaris [12]): 154
Activity (Canis familiaris [13]): -17
Activity (Canis familiaris [14]): 23
ED50 (Canis familiaris [5]): 0.0054 mg/kg

IC50 [2]: 5 µM
Compound: CC1CC(=O)NN=C1c1ccc2c(c1)NC(=O)C(C)O2 (stereo not given)
Activity (Canis familiaris [6]): 157
Activity (Canis familiaris [7]): 18
Activity (Canis familiaris [8]): -10
ED50 (Canis familiaris [5]): 0.07 mg/kg

IC50 [2]: 9.5 µM
Compound: CS(=O)(=O)N1CCOc2ccc(C3=NNC(=O)CC3)cc21
Activity (Canis familiaris [1]): 24
Activity (Canis familiaris [3]): 76
Activity (Canis familiaris [4]): -14
ED50 (Canis familiaris [5]): 1.33 mg/kg

IC50 [2]: 100 µM
Compound: CC(=O)N1CCOc2ccc(C3=NNC(=O)CC3)cc21
Activity (Canis familiaris [1]): 20
Activity (Canis familiaris [3]): 121
Activity (Canis familiaris [4]): -14
ED50 (Canis familiaris [5]): 0.37 mg/kg

IC50 [2]: 7 µM
Compound: CC1(C)C(=O)Nc2ccc(C3=NNC(=O)CC3)cc21 [INDOLIDAN]
Activity (Canis familiaris [12]): 110
Activity (Canis familiaris [13]): -27
Activity (Canis familiaris [15]): 32
ED50 (Canis familiaris [5]): 0.0084 mg/kg

IC50 [2]: 630 µM
Compound: O=C1CCC(c2ccc3c(c2)NC(=O)CO3)=NN1
Activity (Canis familiaris [1]): 9
ED50 (Canis familiaris [5]): 0.7 mg/kg
